The text below walks through data of ChEMBL document CHEMBL4477209, “Indole-2-carboxamide-based MmpL3 Inhibitors Show Exceptional Antitubercular Activity in an Animal Model of Tuberculosis Infection” (J Med Chem, 2016).

The source made the active and inactive calls. The rule behind the calls is not given here.

Data set [1] in a line: AUClast in BALB/c mouse lung at 100 mg/kg administered via oral gavage after 0.25 to 24 hrs by LC-MS analysis. It is filed as ADME, organism-based. Conditions: in vivo. The method, boiled down:
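Female BALB/c mice (20 g), single oral gavage dose of 100 mg/kg. Cardiac blood and lungs taken at 0, 0.25, 0.5, 1, 2, 4, 8 and 24 h (n = 3 per time point). Plasma separated by centrifugation; lungs bead-beaten in water and supernatant recovered. Drug quantified by LC-MS/MS against an indole-2-carboxamide internal standard. Parameters derived by noncompartmental analysis.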

The target in data set [2] is T1, Nuclear receptor subfamily 1 group I member 3 (Homo sapiens, UniProt Q14994).
T1 sequence (Q14994 whole entry): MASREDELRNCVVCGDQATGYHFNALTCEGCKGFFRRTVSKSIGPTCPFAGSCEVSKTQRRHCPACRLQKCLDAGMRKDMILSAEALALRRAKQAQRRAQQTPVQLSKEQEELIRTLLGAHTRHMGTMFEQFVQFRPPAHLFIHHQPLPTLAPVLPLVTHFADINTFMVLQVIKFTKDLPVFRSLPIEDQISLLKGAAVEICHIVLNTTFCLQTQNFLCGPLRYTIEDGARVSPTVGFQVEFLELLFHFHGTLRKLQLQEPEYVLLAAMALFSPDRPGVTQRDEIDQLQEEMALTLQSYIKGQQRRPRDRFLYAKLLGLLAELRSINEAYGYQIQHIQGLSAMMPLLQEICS
The data set can be described thus: Transactivation of CAR (unknown origin) assessed as upregulation of CYP2B6 at 0.1 to 1 microg/ml. It is filed as ADME. The method, boiled down: (§1)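 Nuclear receptor reporter-gene induction assay, with reporters coupled to PXR, CAR or AhR. Compound was tested at 0.1–1, 3 and 8 μg/mL. Positive controls were rifampin for PXR, CITCO for CAR and 3-methylcholanthrene for AhR.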

Data set [3] concerns the target Voltage-gated inwardly rectifying potassium channel KCNH2 (Homo sapiens, UniProt Q12809). The data set can be described thus: Inhibition of human ERG.
The nature of data set [4]: Tmax in BALB/c mouse lung at 100 mg/kg administered via oral gavage after 0.25 to 24 hrs by LC-MS analysis. It is filed as ADME, organism-based. The method, boiled down:
(§2)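 Female BALB/c mice (20 g) got a single 100 mg/kg oral gavage dose. Three animals were sacrificed per time point at 0, 0.25, 0.5, 1, 2, 4, 8 and 24 h. Cardiac blood was spun at 12 000g, 4 °C for plasma. Lungs were bead-beaten in water and the supernatant taken. Both matrices were quantified by LC-MS/MS with an indole-2-carboxamide internal standard. Parameters came from noncompartmental analysis.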

Data set [5] is described as follows: Tmax in BALB/c mouse plasma at 100 mg/kg administered via oral gavage after 0.25 to 24 hrs by LC-MS analysis. It is filed as ADME, organism-based. In a few lines:
as §2

A short description of data set [6]: Mutagenicity in Salmonella typhimurium TA100. It is filed as toxicity. Conditions: salmonella enterica subsp. enterica serovar typhimurium.
The target in data set [7] is T2, Aryl hydrocarbon receptor (Homo sapiens, UniProt P35869).
T2 sequence (P35869 whole entry): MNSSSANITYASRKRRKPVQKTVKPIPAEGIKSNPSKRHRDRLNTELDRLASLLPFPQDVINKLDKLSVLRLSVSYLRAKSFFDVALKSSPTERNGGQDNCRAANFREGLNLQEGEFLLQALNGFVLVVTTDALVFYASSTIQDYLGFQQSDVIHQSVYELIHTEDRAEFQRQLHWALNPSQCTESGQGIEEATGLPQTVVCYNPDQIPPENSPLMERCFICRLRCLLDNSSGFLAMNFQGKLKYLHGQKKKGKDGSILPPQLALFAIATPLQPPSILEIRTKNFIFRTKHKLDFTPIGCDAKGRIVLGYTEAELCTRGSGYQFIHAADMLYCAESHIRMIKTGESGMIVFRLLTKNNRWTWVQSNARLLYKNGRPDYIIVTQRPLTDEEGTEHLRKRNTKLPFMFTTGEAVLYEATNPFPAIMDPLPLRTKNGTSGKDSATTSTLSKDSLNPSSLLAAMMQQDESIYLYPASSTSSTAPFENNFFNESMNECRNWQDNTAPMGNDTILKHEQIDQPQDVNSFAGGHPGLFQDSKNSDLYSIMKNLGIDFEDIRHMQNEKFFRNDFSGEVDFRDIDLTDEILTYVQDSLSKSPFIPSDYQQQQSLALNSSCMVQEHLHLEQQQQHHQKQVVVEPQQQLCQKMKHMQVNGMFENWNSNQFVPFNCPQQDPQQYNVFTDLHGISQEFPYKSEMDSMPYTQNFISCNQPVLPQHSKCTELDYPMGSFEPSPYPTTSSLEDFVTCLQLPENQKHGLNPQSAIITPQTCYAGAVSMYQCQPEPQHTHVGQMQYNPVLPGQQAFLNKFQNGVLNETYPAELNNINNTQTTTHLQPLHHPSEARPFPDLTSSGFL
The data set can be described thus: Transactivation of AhR (unknown origin) assessed as upregulation of CYP1A2 at 0.1 to 1 microg/ml. It is filed as ADME. The method, boiled down:
as §1

In data set [8] the test system is Mycobacterium tuberculosis. The data set can be described thus: Antimycobacterial activity against Mycobacterium tuberculosis H37Rv assessed as growth inhibition at 0.0313 times MIC after 7 to 14 days in presence of 0.5 times MIC of rifampin by alamar blue assay based by Bliss synergy model analysis. It is filed as functional. In a few lines: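 Checkerboard of 2-fold dilutions, 4.0 to 0.0313 × MIC of each drug combined with rifampin. M. tuberculosis H37Rv at 1 × 10^4 CFU per well in 200 μL. Single-drug, blank and full-growth controls included. alamarBlue read-out, percent inhibition calculated. Bliss independence applied to wells below 1 × MIC; Δfaxy > 0 taken as synergy, < 0 as antagonism.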
For orientation: Alamar Blue is a resazurin reagent that responds to reducing activity.

In data set [9] the test system is Mycobacterium tuberculosis. The data set can be described thus: Antimycobacterial activity against Mycobacterium tuberculosis H37Rv grown on serum isolated from 100 mg/kg, po treated BALB/c mouse for 30 to 120 mins assessed as reduction in bacterial growth followed by bacterial addition incubated for 7 days by alamar blue reagent based serum inhibition titration assay. It is filed as functional, organism-based. In a few lines: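 Six-week-old female BALB/c mice (20 g) given one oral dose as suspension in 0.5% CMC in water; isoniazid 10 mg/kg as positive control, vehicle as negative. Serum collected at 30, 60 and 120 min, pooled from three mice per time point, 2-fold serially diluted. 10^4 CFU H37Rv added per well, 7 days at 37 °C. alamarBlue added for 16−18 h, fluorescence read at Ex544/Em590 and plotted against serum titration.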

In data set [10] the test system is Mycobacterium tuberculosis. The data set can be described thus: Antimycobacterial activity against Mycobacterium tuberculosis H37Rv infected in BALB/c mouse model assessed as reduction in CFU counts in lungs administered daily via oral gavage for 5 days per week measured after 14 to 28 days post dosage relative to control. It is filed as functional, organism-based. The method, boiled down: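 Female BALB/c mice, 4-6 weeks old, aerosol-infected with H37Rv (about 10^3 CFU); five mice taken on day 1 for lung implantation CFU. From day 1, 12.5, 25, 50 or 100 mg/kg in 0.5% carboxymethylcellulose by daily oral gavage, 5 days/week. Ethambutol 100 mg/kg as positive control, untreated infected mice as negative, 5 mice per group. Lung homogenates plated on 7H11 selective agar on days 14 and 28.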

Data set [11] in a line: Mutagenicity in Salmonella typhimurium TA1537. It is filed as toxicity. The conditions noted are these: salmonella enterica subsp. enterica serovar typhimurium.
For data set [12], the target named is Cytochrome P450 2D6 (Homo sapiens, UniProt P10635). The data set can be described thus: Inhibition of CYP2D6 (unknown origin). It is filed as ADME.
A short description of data set [13]: Mutagenicity in Salmonella typhimurium TA1535. It is filed as toxicity. The conditions noted are these: salmonella enterica subsp. enterica serovar typhimurium.

Chain of Voltage-gated inwardly rectifying potassium channel KCNH2 (Q12809 whole entry): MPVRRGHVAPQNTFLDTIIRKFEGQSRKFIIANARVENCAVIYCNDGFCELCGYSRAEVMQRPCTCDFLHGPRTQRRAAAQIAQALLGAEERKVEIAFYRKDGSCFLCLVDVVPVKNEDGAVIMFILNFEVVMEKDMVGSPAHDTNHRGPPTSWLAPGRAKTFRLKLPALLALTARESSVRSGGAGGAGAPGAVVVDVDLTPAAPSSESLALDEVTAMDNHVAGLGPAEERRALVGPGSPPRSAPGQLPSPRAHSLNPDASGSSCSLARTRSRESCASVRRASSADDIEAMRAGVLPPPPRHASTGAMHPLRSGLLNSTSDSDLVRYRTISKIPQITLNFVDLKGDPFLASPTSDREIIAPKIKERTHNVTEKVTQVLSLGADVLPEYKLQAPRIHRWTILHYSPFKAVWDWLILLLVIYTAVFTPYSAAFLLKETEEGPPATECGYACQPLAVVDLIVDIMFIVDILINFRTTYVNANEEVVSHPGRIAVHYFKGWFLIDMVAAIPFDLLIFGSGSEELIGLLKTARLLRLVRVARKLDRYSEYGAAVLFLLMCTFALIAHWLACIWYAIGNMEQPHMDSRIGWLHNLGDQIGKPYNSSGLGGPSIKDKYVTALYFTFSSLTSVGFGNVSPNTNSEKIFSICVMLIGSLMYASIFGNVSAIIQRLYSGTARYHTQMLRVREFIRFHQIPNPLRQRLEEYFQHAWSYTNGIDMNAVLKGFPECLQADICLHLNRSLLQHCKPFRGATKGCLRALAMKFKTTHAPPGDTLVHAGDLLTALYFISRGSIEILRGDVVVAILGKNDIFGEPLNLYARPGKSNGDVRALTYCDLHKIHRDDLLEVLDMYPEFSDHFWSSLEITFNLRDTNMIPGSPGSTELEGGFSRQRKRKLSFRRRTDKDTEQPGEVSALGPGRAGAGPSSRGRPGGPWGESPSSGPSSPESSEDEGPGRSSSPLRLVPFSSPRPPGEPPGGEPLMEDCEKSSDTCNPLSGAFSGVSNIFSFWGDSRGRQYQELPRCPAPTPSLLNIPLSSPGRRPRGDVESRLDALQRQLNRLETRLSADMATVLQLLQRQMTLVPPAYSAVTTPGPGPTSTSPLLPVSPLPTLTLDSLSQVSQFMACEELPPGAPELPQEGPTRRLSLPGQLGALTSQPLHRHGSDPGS
Chain of Cytochrome P450 2D6 (P10635 whole entry): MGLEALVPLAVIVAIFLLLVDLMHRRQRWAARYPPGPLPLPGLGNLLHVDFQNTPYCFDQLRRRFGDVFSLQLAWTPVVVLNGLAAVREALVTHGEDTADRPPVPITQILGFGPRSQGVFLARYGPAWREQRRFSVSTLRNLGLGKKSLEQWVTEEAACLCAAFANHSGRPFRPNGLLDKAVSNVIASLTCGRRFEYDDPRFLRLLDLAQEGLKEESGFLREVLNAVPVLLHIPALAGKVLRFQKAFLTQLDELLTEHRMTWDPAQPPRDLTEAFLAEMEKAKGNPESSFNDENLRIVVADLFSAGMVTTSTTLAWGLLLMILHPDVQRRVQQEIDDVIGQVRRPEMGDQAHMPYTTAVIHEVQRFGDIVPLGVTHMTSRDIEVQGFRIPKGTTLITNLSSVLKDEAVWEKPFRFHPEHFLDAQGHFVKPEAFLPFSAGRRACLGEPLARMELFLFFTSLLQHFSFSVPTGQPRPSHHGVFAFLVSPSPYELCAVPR

In turn, `C[C@@H]1[C@H]2C[C@@H](C[C@H]1NC(=O)c1cc3c(F)cc(F)cc3[nH]1)C2(C)C` came in with an AUClast in data set [1] of 51 µg·h/g. Besides, the Activity entry in [2] was “Not Active”; in [6] it was “Non-Toxic”; in data set [7], “Not Active”; in [10], “Dose-dependent effect”; in data set [11] it was “Non-Toxic”; in data set [13], “Non-Toxic”. In [3], this molecule yielded an IC50 of more than 30 µM. For the same molecule, the Tmax in data set [4] and in data set [5] was 4 h throughout. In addition, the “growth inhibition (GI)” value in data set [8] is 90.5%. For the same molecule, the outcome in data set [9] was Active. Also, the “inhibition (INH)” value in data set [12] is 36.6%.

A word on the IC50: it is the midpoint of a concentration-inhibition curve. A lower IC50 goes with inhibition by little substance. One may read the Tmax as the time at which the peak concentration occurs.
